Starred links: 1 amine or outer side, 2 acyl side, 3 side chain; linkers in the order of their positions; H or OH if unused. Positions of bridges follow the written chain, without caps; N, C: chain ends. Non-standard residues stand in square brackets, D forms with d. Residues, ends and D or L forms follow the SMILES beside them. Chains are numbered I, II in the order given. Actinocin(9to1) = Cc1c2oc3c(C)ccc(C(=O)[*:1])c3nc-2c(C(=O)[*:2])c(N)c1=O; NMeV = CN[C@H](C(=O)O)C(C)C; Sar = CNCC(=O)O
Experiments:
[1] = test system: Calf thymus DNA; test: Binding affinity to calf thymus DNA assessed as reduction in DNA peak by pre-incubation method; format: nucleic-acid assay; parameters: concentration or dose not given beside the values; conditions: Bos taurus
Summary of the method: (§1)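 Nucleic acid at 0.1 mg/ml in water; test substance at 1.0 mg/ml in water or MeOH, mixed 1:1 (v/v) and held at ambient temperature for 5–30 min. 40 or 80 µl injected onto a C18 reversed-phase column equilibrated in H2O-MeOH (80:20), 1 ml/min, with 254 nm detection. The free nucleic-acid peak (~1.2 min) was compared with nucleic acid injected alone.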

[2] = test system: Nucleic Acid; test: Binding affinity to yeast tRNA assessed as reduction in tRNA peak by pre-incubation method; format: nucleic-acid assay; parameters: concentration or dose not given beside the values; conditions: Saccharomyces cerevisiae; summary of the method: as §1

Molecule | Activity [1] [%] | Activity [2] [%]
CC(C)=CC(=O)O[C@@H]1C(C)=C2C(=O)C=C(C)[C@]2(O)[C@H]2OC(=O)C[C@@H]2[C@H]1O | 30 | –
COC(=O)CC1(O)C=CC(=O)C=C1 | 30 | < 30
COc1cc2c(ccc3c4cc(OC)c(OC)cc4c[n+](C)c23)cc1O | 100 | 100
CC[C@]1(O)C[C@H]2CN(CCc3c([nH]c4ccccc34)[C@@](C(=O)OC)(c3cc4c(cc3OC)N(C=O)[C@H]3[C@@](O)(C(=O)OC)[C@H](OC(C)=O)[C@]5(CC)C=CCN6CC[C@]43[C@@H]65)C2)C1 | > 70 | 100
COc1cccc2c1C(=O)c1c(O)c3c(c(O)c1C2=O)C[C@@](O)(C(C)=O)C[C@@H]3O[C@H]1C[C@H](N)[C@H](O)[C@H](C)O1 | 100 | –
COc1cc2c(c(OC)c1OC)-c1ccc(OC)c(=O)cc1[C@@H](NC(C)=O)CC2 | < 30 | < 30
COc1cc2c(c3c1c(=O)c1ccccc1n3C)C=CC(C)(C)O2 | < 30 | –
C=C1C(=O)O[C@H]2[C@H]1[C@@H](O)[C@H](OC(=O)C=C(C)C)C(C)=C1C[C@H]3O[C@@]3(C)[C@@H]12 | 30 | –
COc1ccc2c(c1)c1ccnc3ccc(=O)n2c31 | 30 | –
C=C1C(=O)O[C@@H]2C3O[C@]3(C)CC/C=C(\C)CC[C@@H]12 (stereo partly specified) | 30 | < 30
C=C1C(=O)O[C@H]2[C@H]1[C@@H](O)[C@H](O)C(C)=C1C[C@H]3O[C@@]3(C)[C@@H]12 | 30 | < 30
Cc1c2oc3c(C)ccc(C(=O)N[C@@H]4C(=O)N[C@H](C(C)C)C(=O)N5CCC[C@H]5C(=O)N(C)CC(=O)N(C)[C@@H](C(C)C)C(=O)O[C@@H]4C)c3nc-2c(C(=O)N[C@@H]2C(=O)N[C@H](C(C)C)C(=O)N3CCC[C@H]3C(=O)N(C)CC(=O)N(C)[C@@H](C(C)C)C(=O)O[C@@H]2C)c(N)c1=O (I: T[dV]P[Sar][NMeV] / II: T[dV]P[Sar][NMeV]; ester I:1-I:C, II:1-II:C; linker I:N-II:N via Actinocin(9to1)) | 30 | < 30
CC[n+]1c(-c2ccccc2)c2cc(N)ccc2c2ccc(N)cc21 | 100 | 100
BLEOMYCIN | < 30 | > 70
Cc1c2ccncc2c(C)c2c1[nH]c1ccccc12 | > 70 | 30
CC[C@]1(O)C[C@@H]2CN(CCc3c([nH]c4ccccc34)[C@@](C(=O)OC)(c3cc4c(cc3OC)N(C)[C@H]3[C@@](O)(C(=O)OC)[C@H](OC(C)=O)[C@]5(CC)C=CCN6CC[C@]43[C@@H]65)C2)C1 | > 70 | 100
COc1cccc2c1C(=O)c1c(O)c3c(c(O)c1C2=O)C[C@@](O)(C(=O)CO)C[C@@H]3O[C@H]1C[C@H](N)[C@H](O)[C@H](C)O1 | 100 | 100
Nc1c2ccccc2nc2ccccc12 | > 70 | 100

From ChEMBL document CHEMBL1150198, “DNA as an affinity probe useful in the detection and isolation of biologically active natural products” (J Nat Prod, 1991)
